Assay results reported in ChEMBL document CHEMBL1154419, “Pharmacodynamic effects of telavancin against methicillin-resistant and methicillin-susceptible Staphylococcus aureus strains in the presence of human albumin or serum and in an in vitro kinetic model” (Antimicrob Agents Chemother, 2007).
Values after ≈ are worked out from the molar mass of the structure shown. Active and inactive are the calls of the source. No cut-off for these calls is given here.

Columns and labels:
Staphylococcus aureus [1] = assay: Antibacterial activity against methicillin-susceptible Staphylococcus aureus ATCC 13709 assessed as change in bacterial burden at 20 mg/liter after 4 hrs; assay type: functional
Staphylococcus aureus [2] = assay: Antibacterial activity against methicillin-susceptible Staphylococcus aureus ATCC 13709 assessed as change in bacterial burden at 40 mg/liter after 8 hrs; assay type: functional
Staphylococcus aureus [3] = assay: Antibacterial activity against methicillin-resistant Staphylococcus aureus ATCC 33591 assessed as change in bacterial burden at 1 mg/liter after 8 hrs; assay type: functional
How it was run: (§1)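 In vitro kinetic model: spinner flask with 0.45-μm filter and prefilter, stirred, M-H broth at 37°C, starting inoculum approx. 5 × 10⁵ CFU/ml. Single initial drug dose of 1.0 to 40 mg/liter, with flow set to give a half-life of approx. 8 h. Viable counts at 0, 2, 4, 6, 8, 12 and 24 h. Duplicate runs per strain and concentration.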

Staphylococcus aureus [4] = assay: Antibacterial activity against methicillin-susceptible Staphylococcus aureus ATCC 13709 assessed as change in bacterial burden at 10 mg/liter after 2 hrs; assay type: functional; how it was run: as §1
Staphylococcus aureus [5] = assay: Antibacterial activity against methicillin-resistant Staphylococcus aureus ATCC 33591 assessed as bacterial killing at 10 times MIC after 24 hrs in PBS-nutrient depleted medium; assay type: functional, organism-based
How it was run: (§2)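 Strain diluted in M-H broth to approx. 10⁵ CFU/ml and grown 6 h into log phase, then split. Broth tubes got drug at 10× MIC directly. PBS tubes were transferred to PBS and held 3 h more, then dosed at 10× MIC. Growth controls were run in each medium. Viable counts at 0, 3, 6, 9, 12 and 24 h. Run in duplicate.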

Staphylococcus aureus [6] = assay: Antibacterial activity against methicillin-resistant Staphylococcus aureus ATCC 33591 assessed as bacterial regrowth at 1 times MIC after 24 hrs in presence of human albumin; assay type: functional, organism-based
How it was run: (§3)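 Static time-kill in M-H broth, in M-H broth with 40 g/liter fatty-acid-free purified human albumin, or in M-H broth with inactivated 50% human serum. Inoculum approx. 5 × 10⁵ CFU/ml, drug at 0.5, 1, 2.5, 5, 10, 25 and 50× MIC, 37°C. Samples at 0, 3, 6, 12 and 24 h plated on blood agar, counted after 24 h. Detection limit 5 × 10¹ CFU/ml. Run in duplicate.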

Staphylococcus aureus [7] = assay: Antibacterial activity against methicillin-susceptible Staphylococcus aureus ATCC 13709 assessed as change in bacterial burden at 1 mg/liter after 12 hrs; assay type: functional; how it was run: as §1
Staphylococcus aureus [8] = assay: Antibacterial activity against methicillin-resistant Staphylococcus aureus ATCC 33591 assessed as change in bacterial burden at 10 mg/liter after 8 hrs; assay type: functional; how it was run: as §1
Staphylococcus aureus [9] = assay: Antibacterial activity against methicillin-susceptible Staphylococcus aureus ATCC 13709 assessed as change in bacterial burden at 40 mg/liter after 6 hrs; assay type: functional
Staphylococcus aureus [10] = assay: Antibacterial activity against methicillin-resistant Staphylococcus aureus ATCC 33591 assessed as change in bacterial burden at 5 mg/liter after 4 hrs; assay type: functional; how it was run: as §1
Staphylococcus aureus [11] = assay: Antibacterial activity against methicillin-susceptible Staphylococcus aureus ATCC 13709 assessed as change in bacterial burden at 5 mg/liter after 12 hrs; assay type: functional
[12] = Cmax in human serum at 7.5 mg/kg; assay type: ADME, organism-based; parameters: dose 7.5 mg/kg
Staphylococcus aureus [13] = assay: Antibacterial activity against methicillin-resistant Staphylococcus aureus COL infected New Zealand white rabbit endocarditis model assessed as reduction in mean aortic vegetation titer at 30 mg/kg, iv twice daily after 4 days; assay type: functional, Aorta
Staphylococcus aureus [14] = assay: Antibacterial activity against methicillin-susceptible Staphylococcus aureus ATCC 13709 assessed as change in bacterial burden at 2.5 mg/liter after 8 hrs; assay type: functional
Staphylococcus aureus [15] = assay: Antibacterial activity against methicillin-resistant Staphylococcus aureus ATCC 33591 assessed as change in bacterial burden at 1 mg/liter after 2 hrs; assay type: functional; how it was run: as §1
[16] = Half life in human serum at 7.5 mg/kg; assay type: ADME, organism-based; parameters: dose 7.5 mg/kg
Staphylococcus aureus [17] = assay: Antibacterial activity against methicillin-susceptible Staphylococcus aureus ATCC 13709 assessed as change in bacterial burden at 20 mg/liter after 2 hrs; assay type: functional
Staphylococcus aureus [18] = assay: Antibacterial activity against methicillin-resistant Staphylococcus aureus ATCC 33591 assessed as bacterial killing at 50 times MIC after 24 hrs in presence of human albumin; assay type: functional, organism-based; how it was run: as §3
Staphylococcus aureus [19] = assay: Antibacterial activity against methicillin-susceptible Staphylococcus aureus ATCC 13709 assessed as change in bacterial burden at 40 mg/liter after 2 hrs; assay type: functional; how it was run: as §1
Staphylococcus aureus [20] = assay: Antibacterial activity against methicillin-susceptible Staphylococcus aureus ATCC 13709 assessed as change in bacterial burden at 1 mg/liter after 6 hrs; assay type: functional
Staphylococcus aureus [21] = assay: Antibacterial activity against methicillin-susceptible Staphylococcus aureus ATCC 13709 assessed as bacterial regrowth at 5 mg/liter Cmax; assay type: functional, organism-based
Staphylococcus aureus [22] = assay: Antibacterial activity against methicillin-susceptible Staphylococcus aureus ATCC 13709 in MH-broth; assay type: functional, organism-based
Staphylococcus aureus [23] = assay: Antibacterial activity against methicillin-resistant Staphylococcus aureus ATCC 33591 assessed as bacterial killing at 10 times MIC after 6 hrs in MH-broth; assay type: functional, organism-based; how it was run: as §2
Staphylococcus aureus [24] = assay: Antibacterial activity against methicillin-susceptible Staphylococcus aureus ATCC 13709 assessed as change in bacterial burden at 5 mg/liter after 4 hrs; assay type: functional
[25] = AUC (0 to 24 hrs) in human at 10 mg/kg once daily; assay type: ADME, organism-based; parameters: time < 24 hr, dose 10 mg/kg; settings: plasma
Staphylococcus aureus [26] = assay: Antibacterial activity against methicillin-susceptible Staphylococcus aureus ATCC 13709 assessed as change in bacterial burden at 5 mg/liter after 24 hrs; assay type: functional
Staphylococcus aureus [27] = assay: Antibacterial activity against methicillin-susceptible Staphylococcus aureus ATCC 13709 assessed as change in bacterial burden at 10 mg/liter after 4 hrs; assay type: functional
Staphylococcus aureus [28] = assay: Antibacterial activity against methicillin-susceptible Staphylococcus aureus ATCC 13709 assessed as change in bacterial burden at 1 mg/liter after 24 hrs; assay type: functional
Staphylococcus aureus [29] = assay: Antibacterial activity against methicillin-resistant Staphylococcus aureus ATCC 33591 assessed as change in bacterial burden at 5 mg/liter after 8 hrs; assay type: functional; how it was run: as §1
Staphylococcus aureus [30] = assay: Antibacterial activity against methicillin-susceptible Staphylococcus aureus ATCC 13709 assessed as change in bacterial burden at 40 mg/liter after 24 hrs; assay type: functional
Plasma = assay: Protein binding in human plasma; assay type: ADME, cell-free
[31] = Cmax in human at 10 mg/kg once daily; assay type: ADME, organism-based; parameters: dose 10 mg/kg; settings: in vivo
Staphylococcus aureus [32] = assay: Antibacterial activity against methicillin-susceptible Staphylococcus aureus ATCC 13709 assessed as change in bacterial burden at 2.5 mg/liter after 2 hrs; assay type: functional
Staphylococcus aureus [33] = assay: Antibacterial activity against methicillin-susceptible Staphylococcus aureus ATCC 13709 after 18 to 24 hrs by macrodilution technique; assay type: functional
How it was run: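 Broth macrodilution per CLSI, run in triplicate on separate occasions. Twofold serial drug dilutions in broth, inoculum approx. 5 × 10⁵ CFU/ml, 37°C for 18 to 24 h. MIC taken as the lowest concentration with no visible growth.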

Staphylococcus aureus [34] = assay: Antibacterial activity against methicillin-susceptible Staphylococcus aureus ATCC 13709 assessed as change in bacterial burden at 1 mg/liter after 4 hrs; assay type: functional
Staphylococcus aureus [35] = assay: Antibacterial activity against methicillin-susceptible Staphylococcus aureus ATCC 13709 assessed as change in bacterial burden at 5 mg/liter after 8 hrs; assay type: functional

With `CCCCCCCCCCNCCN[C@@]1(C)C[C@H](O[C@H]2[C@H](Oc3c4cc5cc3Oc3ccc(cc3Cl)[C@@H](O)[C@@H](NC(=O)[C@@H](CC(C)C)NC)C(=O)N[C@@H](CC(N)=O)C(=O)N[C@H]5C(=O)N[C@H]3C(=O)N[C@H](C(=O)N[C@H](C(=O)O)c5cc(O)c(CNCP(=O)(O)O)c(O)c5-c5cc3ccc5O)[C@H](O)c3ccc(c(Cl)c3)O4)O[C@H](CO)[C@@H](O)[C@@H]2O)O[C@@H](C)[C@H]1O` [TELAVANCIN] the deltalog10CFU/ml (Staphylococcus aureus [1]) was -2.9, the deltalog10CFU/ml (Staphylococcus aureus [2]) was -4.7 and the deltalog10CFU/ml (Staphylococcus aureus [3]) was -3.5. The deltalog10CFU/ml (Staphylococcus aureus [4]) was -1.2, the Activity (Staphylococcus aureus [5]) was “Active” and the Activity (Staphylococcus aureus [6]) was “Active”. It also gave a deltalog10CFU/ml (Staphylococcus aureus [7]) of -2.6, a deltalog10CFU/ml (Staphylococcus aureus [8]) of -3.8 and a deltalog10CFU/ml (Staphylococcus aureus [9]) of -4.7. It also gave a deltalog10CFU/ml (Staphylococcus aureus [10]) of -2.1, a deltalog10CFU/ml (Staphylococcus aureus [11]) of -4.7 and a Cmax [12] of 60000 ng/mL. It also gave a log10CFU/g (Staphylococcus aureus [13]) of 4.7, a deltalog10CFU/ml (Staphylococcus aureus [14]) of -3.4 and a deltalog10CFU/ml (Staphylococcus aureus [15]) of -1. For the same compound, the half-life [16] was 7 h, the deltalog10CFU/ml (Staphylococcus aureus [17]) was -1.3 and the Activity (Staphylococcus aureus [18]) was “Active”. The deltalog10CFU/ml (Staphylococcus aureus [19]) was -1.9, the deltalog10CFU/ml (Staphylococcus aureus [20]) was -2 and the Activity (Staphylococcus aureus [21]) was “Active”. For the same compound, the Activity (Staphylococcus aureus [22]) was “Dose-dependent effect”, the Activity (Staphylococcus aureus [23]) was “Active” and the deltalog10CFU/ml (Staphylococcus aureus [24]) was -2.3. The AUC at 24 h [25] was 51000 ng·h/mL, the deltalog10CFU/ml (Staphylococcus aureus [26]) was -4.7 and the deltalog10CFU/ml (Staphylococcus aureus [27]) was -2.4. For the same compound, the deltalog10CFU/ml (Staphylococcus aureus [28]) was -0.5, the deltalog10CFU/ml (Staphylococcus aureus [29]) was -3.6 and the deltalog10CFU/ml (Staphylococcus aureus [30]) was -4.7. The Activity (Plasma) was 92%, the Cmax [31] was 5200 ng/mL and the deltalog10CFU/ml (Staphylococcus aureus [32]) was -1.1. It also gave an MIC (Staphylococcus aureus [33]) of 1 µg/mL (≈ 0.57 µM), a deltalog10CFU/ml (Staphylococcus aureus [34]) of -1.3 and a deltalog10CFU/ml (Staphylococcus aureus [35]) of -4.
